Data: ChEMBL document CHEMBL5329149, “Identification of macrocyclic peptides which activate bacterial cylindrical proteases” (RSC Med Chem, 2023)
Active and inactive are the calls of the source. The rule behind the calls is not given here. Starred links: 1 amine or outer side, 2 acyl side, 3 side chain; linkers in the order of their positions; H or OH if unused. Positions of bridges follow the written chain, without caps; N, C: chain ends. Non-standard residues stand in square brackets, D forms with d. Residues, ends and D or L forms follow the SMILES beside them. *: point of attachment. Phe(3,5-F2) = N[C@@H](Cc1cc(F)cc(F)c1)C(=O)O; X1 = CN(CC(=O)O)c1nc(CC[*:1])cc(CC[*:2])n1; CH2COCH2 = O=C(C[*:1])C[*:2]; Cam = NC(=O)C*

Experiments:
[1] = target: T1, ATP-dependent Clp protease proteolytic subunit (Staphylococcus aureus (strain NCTC 8325)) (UniProt Q2G036); test: Induction of tetra-decameric form of Staphylococcus aureus ClpP stabilization in Tris-HCl
T1 sequence (whole entry): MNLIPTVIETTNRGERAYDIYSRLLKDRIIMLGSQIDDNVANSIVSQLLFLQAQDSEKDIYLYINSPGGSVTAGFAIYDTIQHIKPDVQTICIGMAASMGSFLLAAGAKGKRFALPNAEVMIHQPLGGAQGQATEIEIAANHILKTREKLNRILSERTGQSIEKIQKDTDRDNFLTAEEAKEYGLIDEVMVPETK
How it was run: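 S. aureus ClpP (1 mg/mL) incubated overnight at 32 °C with or without ligands (200 µM, DMSO as blank) in destabilizing buffer (100 mM Tris-HCl pH 7.6, 100 mM KCl). Oligomeric state then analysed by gel filtration on a pre-equilibrated Superdex 200 Increase 10/300 column, tetradecamer versus heptamer.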

[2] = target: T1, ATP-dependent Clp protease proteolytic subunit (Staphylococcus aureus (strain NCTC 8325)); test: Activation of Staphylococcus aureus ClpP assessed as beta-casein digestion using beta-casein/FITC casein as substrate at 200 uM incubated for 24 hrs; conditions: filed as activator
How it was run: (§1)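 Purified ClpP (1.0 µM, final) was incubated with bovine beta-casein (5.0 µM or 3 µM) and ligand at 37 °C, in 100 mM Tris-HCl pH 7.6 with 100 mM KCl or 100 mM HEPES pH 7 with 150 mM NaCl. Timed aliquots were quenched in SDS loading buffer at 90 °C for 5 min, run on SDS-PAGE, stained with Coomassie and quantified by densitometry. ≥3 independent experiments.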

[3] = target: T1, ATP-dependent Clp protease proteolytic subunit (Staphylococcus aureus (strain NCTC 8325)); test: Activation of Staphylococcus aureus ClpP assessed as FtsZ digestion at 200 uM incubated for 24 hrs by densitometric analysis; conditions: filed as activator
How it was run: (§2)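 Strep-tagged S. aureus ClpP (1.0 µM, expressed in ClpP-deficient E. coli SG1146a) digesting S. aureus FtsZ (4.0 µM, final) with ligand at 37 °C, under the same conditions as the beta-casein assay. Timed aliquots were quenched with SDS loading buffer and heated, then resolved by SDS-PAGE, Coomassie-stained and quantified by densitometry. ≥3 independent experiments.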

[4] = target: ATP-dependent Clp protease proteolytic subunit (Escherichia coli (strain K12)) (UniProt P0A6G7); test: Activation of Escherichia coli ClpP assessed as increase in fluorescence intensity using beta-casein/FITC casein as substrate at 200 uM incubated for 24 hrs
How it was run: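 E. coli ClpP (0.5 µM, His-tagged, expressed in E. coli C41(DE3)) with FITC-casein (1.8 µM) plus bovine beta-casein (4.8 µM), final concentrations. Ligands at 200 µM in 100 mM Tris-HCl pH 7.6, 100 mM KCl, 24 h at 37 °C. Fluorescence read at ex 483/em 530 nm, mean of DMSO wells subtracted. Run in parallel without ClpP to exclude false positives. Duplicates, ≥2 independent experiments, mean ± SD.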

[5] = target: ATP-dependent Clp protease proteolytic subunit (Escherichia coli (strain K12)) (UniProt P0A6G7); test: Activation of Escherichia coli ClpP assessed as beta-casein digestion using beta-casein/FITC casein as substrate at 200 uM incubated for 24 hrs by SDS-PAGE analysis; conditions: filed as activator; how it was run: as §1
[6] = target: T1, ATP-dependent Clp protease proteolytic subunit (Staphylococcus aureus (strain NCTC 8325)); test: Activation of Staphylococcus aureus ClpP assessed as beta-casein digestion using beta-casein/FITC casein as substrate at 10 uM incubated for 24 hrs; conditions: filed as activator; how it was run: as §1
[7] = target: T1, ATP-dependent Clp protease proteolytic subunit (Staphylococcus aureus (strain NCTC 8325)); test: Activation of Staphylococcus aureus ClpP assessed as FtsZ digestion at 10 uM incubated for 24 hrs by densitometric analysis; conditions: filed as activator; how it was run: as §2
[8] = target: T2, ATP-dependent Clp protease proteolytic subunit (Staphylococcus aureus (strain NCTC 8325), UniProt Q2G036); test: Activation of Staphylococcus aureus ClpP assessed as beta-casein digestion using beta-casein/FITC casein as substrate incubated for 24 hrs
T2 sequence (Q2G036 whole entry): T1 sequence (whole entry)

Chain of ATP-dependent Clp protease proteolytic subunit (Escherichia coli (strain K12)) (P0A6G7 whole entry): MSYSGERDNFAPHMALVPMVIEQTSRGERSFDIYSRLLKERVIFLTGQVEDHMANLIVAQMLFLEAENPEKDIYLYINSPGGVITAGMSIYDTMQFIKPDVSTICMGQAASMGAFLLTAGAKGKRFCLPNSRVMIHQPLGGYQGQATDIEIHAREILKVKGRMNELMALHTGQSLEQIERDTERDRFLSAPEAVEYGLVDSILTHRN

`CCCC/C=C/C(=O)N[C@@H](Cc1cc(F)cc(F)c1)C(=O)OC` was tested, and the Activity [1] was “Active”, the Activity [2] was “Active” and the Activity [3] was “Active”.
With `CC[C@H](C)[C@@H]1NC(=O)CNC(=O)[C@@H](NC(C)=O)CSCC(=O)CSC[C@@H](C(N)=O)NC(=O)CNC(=O)[C@@H](Cc2ccccc2)NC(=O)CNC1=O` the Activity [4] was “inactive”.
For `CC[C@H](C)[C@@H]1NC(=O)CNC(=O)[C@@H](NC(C)=O)CSCC(=O)CSC[C@@H](C(N)=O)NC(=O)CNC(=O)[C@H](Cc2ccccc2)NC(=O)CNC1=O`, the Activity [2] was “Active”, the Activity [3] was “Active” and the Activity [5] was “Active”.
In the case of `CC[C@H](C)[C@@H]1NC(=O)CNC(=O)[C@H](NC(C)=O)CSCC(=O)CSC[C@@H](C(N)=O)NC(=O)CNC(=O)[C@H](C)NC(=O)CNC1=O`, the Activity [4] is reported as “inactive”.
In the case of `C[C@@H]1C[C@H]2C(=O)OC[C@H](NC(=O)[C@H](Cc3cc(F)cc(F)c3)NC(=O)CCC3CCCCC3)C(=O)N3CCC[C@H]3C(=O)N3CCCC[C@H]3C(=O)N[C@@H](C)C(=O)N2C1`, the Activity [6] is reported as “Active”, the Activity [1] is reported as “Active” and the Activity [7] is reported as “Active”.
In the case of `CC[C@H](C)[C@H](NC(=O)CNC(=O)[C@H](CSCC(N)=O)NC(C)=O)C(=O)NCC(=O)N[C@@H](Cc1ccccc1)C(=O)NCC(=O)N[C@@H](C)C(=O)N[C@@H](CSCC(N)=O)C(N)=O` (Ac-C(Cam)GIGFGAC(Cam)-NH2), the Activity [4] is reported as “inactive”.
For `CC[C@H](C)[C@H](NC(=O)CNC(=O)[C@H](CSCC(N)=O)NC(C)=O)C(=O)NCC(=O)N[C@@H](Cc1ccccc1)C(=O)NCC(=O)N[C@@H](C)C(=O)N[C@H](C(=O)N[C@@H](CSCC(N)=O)C(N)=O)[C@@H](C)O` (Ac-C(Cam)GIGFGATC(Cam)-NH2), the Activity [4] was “inactive”.
`CC[C@H](C)[C@H](NC(=O)CNC(=O)[C@H](CSCC(N)=O)NC(C)=O)C(=O)NCC(=O)N[C@@H](Cc1ccccc1)C(=O)NCC(=O)N[C@@H](CSCC(N)=O)C(N)=O` (Ac-C(Cam)GIGFGC(Cam)-NH2) was tested, and the Activity [4] was “inactive”.
With `CC[C@H](C)[C@H](NC(=O)CNC(=O)[C@H](CSCC(N)=O)NC(C)=O)C(=O)NCC(=O)N[C@@H](Cc1cc(F)cc(F)c1)C(=O)NCC(=O)N[C@@H](CSCC(N)=O)C(N)=O` (Ac-C(Cam)GIG[Phe(3,5-F2)]GC(Cam)-NH2) the Activity [4] was “inactive”.
In the case of `CC[C@H](C)[C@H](NC(=O)[C@H](CSCC(N)=O)NC(C)=O)C(=O)NCC(=O)N[C@@H](Cc1ccccc1)C(=O)NCC(=O)N[C@@H](C)C(=O)N[C@@H](CSCC(N)=O)C(N)=O` (Ac-C(Cam)IGFGAC(Cam)-NH2), the Activity [4] is reported as “inactive”.
With `CC[C@H](C)[C@H](NC(=O)[C@H](CSCC(N)=O)NC(C)=O)C(=O)NCC(=O)N[C@@H](Cc1ccccc1)C(=O)NCC(=O)N[C@@H](C)C(=O)N[C@H](C(=O)N[C@@H](CSCC(N)=O)C(N)=O)[C@@H](C)O` (Ac-C(Cam)IGFGATC(Cam)-NH2) the Activity [4] was “inactive”.
In the case of `CC[C@H](C)[C@H](NC(=O)[C@H](CSCC(N)=O)NC(C)=O)C(=O)NCC(=O)N[C@@H](Cc1ccccc1)C(=O)NCC(=O)N[C@@H](CSCC(N)=O)C(N)=O` (Ac-C(Cam)IGFGC(Cam)-NH2), the Activity [4] is reported as “inactive”.
For `CC[C@H](C)[C@@H]1NC(=O)CNC(=O)[C@@H](NC(C)=O)CSCC(=O)CSC[C@@H](C(N)=O)NC(=O)CNC(=O)[C@H](Cc2cc(F)cc(F)c2)NC(=O)CNC1=O` (Ac-CGIG[Phe(3,5-F2)]GC-NH2; linker 1-7 via CH2COCH2), the Activity ([4]; filed as activator) was “Active”, the Activity [2] was “Active” and the EC50 [8] was 41 µM. For the same compound, the Activity [3] was “Active” and the Activity [5] was “Active”.
In the case of `CC[C@H](C)[C@@H]1NC(=O)CNC(=O)[C@@H](NC(C)=O)CSCCc2cc(nc(N(C)CC(=O)O)n2)CCSC[C@@H](C(N)=O)NC(=O)CNC(=O)[C@H](Cc2cc(F)cc(F)c2)NC(=O)CNC1=O` (Ac-CGIG[Phe(3,5-F2)]GC-NH2; linker 1-7 via X1), the Activity [4] is reported as “inactive”.
